Results as given in ChEMBL document CHEMBL4689842, “EUbOPEN Chemogenomics Library wave 1” (2021).

Tests used:
U2OS = test: Multiplex assay against U2OS; assay type: toxicity, cell-based; settings: human
Summary of the method: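 At seeding, live cells were stained with Hoechst33342, BioTracker Green Microtubule Cytoskeleton Dye, MitoTracker Red and Annexin V Alexa Fluor 680. After compound addition they were imaged on a CQ1 microscope at 37°C and 5% CO2, and CellPathfinder machine-learning gating sorted them into Hoechst high-intensity objects or normal cells, with normal cells further split into healthy, pyknosed or fragmented nuclei and pyknosed cells into mitotic or apoptotic. Tubulin, mitochondrial-mass and membrane-permeability phenotypes are given as per cents of cells with healthy nuclei.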

Fibroblast = test: Incucyte cell viability with human fibroblast; assay type: toxicity, cell-based; settings: 10 µM, compound concentration 10 uM; also: filed as whole numbers so only -1 and 0 and 1 occur
[1] = 12 h, 1 µM, compound concentration 1 uM, replicate 1
[2] = 12 h, 1 µM, compound concentration 1 uM, replicate 2
[3] = 12 h, 10 µM, compound concentration 10 uM, replicate 1
[4] = 12 h, 10 µM, compound concentration 10 uM, replicate 2
[5] = 24 h, 1 µM, compound concentration 1 uM, replicate 1
[6] = 24 h, 1 µM, compound concentration 1 uM, replicate 2
[7] = 24 h, 10 µM, compound concentration 10 uM, replicate 1
[8] = 24 h, 10 µM, compound concentration 10 uM, replicate 2

## NC(=O)c1ccc2nc(-c3ccc(C4(N)CCC4)cc3)c(-c3ccccc3)n2n1 [BAY-1125976]
U2OS; [1]
  Population Apoptotic (%): 52%
  Population Healthy Nuclei (%): 79%
  Population Hoechst High Intensity Objects (%): 6%
  Population Mitochondria Different-Phenotype (%): 19%
  Population Mitotic Cells (%): 47%
  Population Normal (%): 93%
  Population Tubulin-Different-Phenotype (%): 46%
  Total Cell Count: 239
U2OS; [2]
  Population Apoptotic (%): 42%
  Population Healthy Nuclei (%): 80%
  Population Hoechst High Intensity Objects (%): 12%
  Population Mitotic Cells (%): 57%
  Population Normal (%): 87%
  Population Tubulin-Different-Phenotype (%): 35%
  Total Cell Count: 109
U2OS; [3]
  Population Apoptotic (%): 66%
  Population Healthy Nuclei (%): 92%
  Population Mitochondria Different-Phenotype (%): 24%
  Population Mitotic Cells (%): 33%
  Population Tubulin-Different-Phenotype (%): 27%
  Total Cell Count: 210
U2OS; [4]
  Population Apoptotic (%): 20%
  Population Healthy Nuclei (%): 88%
  Population Hoechst High Intensity Objects (%): 4%
  Population Mitochondria Different-Phenotype (%): 23%
  Population Mitotic Cells (%): 80%
  Population Normal (%): 95%
  Population Tubulin-Different-Phenotype (%): 18%
  Total Cell Count: 165
U2OS; [5]
  Population Apoptotic (%): 42%
  Population Healthy Nuclei (%): 76%
  Population Hoechst High Intensity Objects (%): 5%
  Population Mitochondria Different-Phenotype (%): 18%
  Population Mitotic Cells (%): 57%
  Population Normal (%): 94%
  Population Tubulin-Different-Phenotype (%): 23%
  Total Cell Count: 273
U2OS; [6]
  Population Apoptotic (%): 44%
  Population Healthy Nuclei (%): 77%
  Population Hoechst High Intensity Objects (%): 8%
  Population Mitochondria Different-Phenotype (%): 20%
  Population Mitotic Cells (%): 55%
  Population Normal (%): 91%
  Population Tubulin-Different-Phenotype (%): 13%
  Total Cell Count: 124
U2OS; [7]
  Population Apoptotic (%): 33%
  Population Hoechst High Intensity Objects (%): 1%
  Population Mitochondria Different-Phenotype (%): 31%
  Population Mitotic Cells (%): 66%
  Population Normal (%): 98%
  Population Tubulin-Different-Phenotype (%): 30%
  Total Cell Count: 258
U2OS; [8]
  Population Apoptotic (%): 7%
  Population Healthy Nuclei (%): 87%
  Population Hoechst High Intensity Objects (%): 5%
  Population Mitochondria Different-Phenotype (%): 28%
  Population Mitotic Cells (%): 92%
  Population Normal (%): 94%
  Population Tubulin-Different-Phenotype (%): 25%
  Total Cell Count: 213
Fibroblast; 0 h, replicate number 1, timepoint 0 hours
  Growth Rate: 1
Fibroblast; 0 h, replicate number 2, timepoint 0 hours
  Growth Rate: 0
Fibroblast; 24 h, replicate number 1, timepoint 24 hours
  Growth Rate: 1
